From ChEMBL document CHEMBL1137670, “First occurrence of an IMP metallo-beta-lactamase in Aeromonas caviae: IMP-19 in an isolate from France” (2007)

Assays:
[1] = substrate: CO/N=C(\C(=O)N[C@@H]1C(=O)N2C(C(=O)O)=C(COC(N)=O)CS[C@H]12)c1ccco1; test: (§1) Activity of Aeromonas caviae A324R metallo-beta-lactamase IMP-19 expressed in Escherichia coli DH5alpha by computerized microacidimetric method
Summary of the method: (§2)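 IMP-19 purified from sonicated recombinant E. coli DH5alpha(pIP19). Purification: SP Sepharose in 50 mM MES-NaOH pH 6.0 with 0–500 mM NaCl gradient, then 5 mM ZnCl2 and Superose 12 in 20 mM MES-NaOH–100 mM NaCl pH 6.0; purity >97% by SDS-PAGE. Km and kcat measured three times by computerized microacidimetry; variation coefficients at most 10%.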

[2] = substrate: CC1(C)S[C@@H]2[C@H](NC(=O)[C@H](N)c3ccc(O)cc3)C(=O)N2[C@H]1C(=O)O; test: as §1; summary of the method: as §2
[3] = substrate: CO[C@@]1(NC(=O)Cc2cccs2)C(=O)N2C(C(=O)O)=C(COC(N)=O)CS[C@@H]21; test: as §1; summary of the method: as §2
[4] = substrate: CC(C)(O/N=C(\C(=O)N[C@@H]1C(=O)N2C(C(=O)[O-])=C(C[n+]3ccccc3)CS[C@H]12)c1csc(N)n1)C(=O)O; test: as §1; summary of the method: as §2
[5] = substrate: C[C@@H](O)[C@H]1C(=O)N2C(C(=O)O)=C(S[C@@H]3CN[C@H](C(=O)N(C)C)C3)[C@H](C)[C@H]12; test: as §1; summary of the method: as §2
[6] = substrate: CC(=O)OCC1=C(C(=O)O)N2C(=O)[C@@H](NC(=O)Cc3cccs3)[C@H]2SC1; test: as §1; summary of the method: as §2
[7] = substrate: C[C@H]1[C@H](NC(=O)/C(=N\OC(C)(C)C(=O)O)c2csc(N)n2)C(=O)N1S(=O)(=O)O; test: as §1; summary of the method: as §2
[8] = substrate: CC1(C)S[C@@H]2[C@H](NC(=O)Cc3ccccc3)C(=O)N2[C@H]1C(=O)O; test: as §1; summary of the method: as §2
[9] = substrate: CO/N=C(\C(=O)N[C@@H]1C(=O)N2C(C(=O)[O-])=C(C[n+]3cccc4c3CCC4)CS[C@H]12)c1csc(N)n1; test: as §1; summary of the method: as §2
[10] = substrate: CO/N=C(\C(=O)N[C@@H]1C(=O)N2C(C(=O)O)=C(COC(C)=O)CS[C@H]12)c1csc(N)n1; test: as §1; summary of the method: as §2
[11] = substrate: C[C@@H](O)[C@H]1C(=O)N2C(C(=O)O)=C(SCCNC=N)C[C@H]12; test: as §1; summary of the method: as §2
[12] = substrate: CCN1CCN(C(=O)N[C@@H](C(=O)N[C@@H]2C(=O)N3[C@@H]2SC(C)(C)[C@@H]3C(=O)O)c2ccccc2)C(=O)C1=O; test: as §1; summary of the method: as §2
[13] = substrate: CC1(C)S[C@@H]2[C@H](NC(=O)[C@H](C(=O)O)c3ccsc3)C(=O)N2[C@H]1C(=O)O; test: as §1; summary of the method: as §2
[14] = substrate: CO/N=C(\C(=O)N[C@@H]1C(=O)N2C(C(=O)O)=C(COC(N)=O)CS[C@H]12)c1ccco1; test: (§3) Ratio of Kcat to Km of Aeromonas caviae A324R metallo-beta-lactamase IMP-19 expressed in Escherichia coli DH5alpha by computerized microacidimetric method; summary of the method: as §2
[15] = substrate: CC1(C)S[C@@H]2[C@H](NC(=O)[C@H](N)c3ccc(O)cc3)C(=O)N2[C@H]1C(=O)O; test: as §3; summary of the method: as §2
[16] = substrate: CO[C@@]1(NC(=O)Cc2cccs2)C(=O)N2C(C(=O)O)=C(COC(N)=O)CS[C@@H]21; test: as §3; summary of the method: as §2
[17] = substrate: CC(C)(O/N=C(\C(=O)N[C@@H]1C(=O)N2C(C(=O)[O-])=C(C[n+]3ccccc3)CS[C@H]12)c1csc(N)n1)C(=O)O; test: as §3; summary of the method: as §2
[18] = substrate: C[C@@H](O)[C@H]1C(=O)N2C(C(=O)O)=C(S[C@@H]3CN[C@H](C(=O)N(C)C)C3)[C@H](C)[C@H]12; test: as §3; summary of the method: as §2
[19] = substrate: CC(=O)OCC1=C(C(=O)O)N2C(=O)[C@@H](NC(=O)Cc3cccs3)[C@H]2SC1; test: as §3; summary of the method: as §2
[20] = substrate: CC1(C)S[C@@H]2[C@H](NC(=O)Cc3ccccc3)C(=O)N2[C@H]1C(=O)O; test: as §3; summary of the method: as §2
[21] = substrate: CO/N=C(\C(=O)N[C@@H]1C(=O)N2C(C(=O)[O-])=C(C[n+]3cccc4c3CCC4)CS[C@H]12)c1csc(N)n1; test: as §3; summary of the method: as §2
[22] = substrate: CO/N=C(\C(=O)N[C@@H]1C(=O)N2C(C(=O)O)=C(COC(C)=O)CS[C@H]12)c1csc(N)n1; test: as §3; summary of the method: as §2
[23] = substrate: C[C@@H](O)[C@H]1C(=O)N2C(C(=O)O)=C(SCCNC=N)C[C@H]12; test: as §3; summary of the method: as §2
[24] = substrate: CCN1CCN(C(=O)N[C@@H](C(=O)N[C@@H]2C(=O)N3[C@@H]2SC(C)(C)[C@@H]3C(=O)O)c2ccccc2)C(=O)C1=O; test: as §3; summary of the method: as §2
[25] = substrate: CC1(C)S[C@@H]2[C@H](NC(=O)[C@H](C(=O)O)c3ccsc3)C(=O)N2[C@H]1C(=O)O; test: as §3; summary of the method: as §2

B1: IMP-19 (Aeromonas caviae), A8QUY6 (protein)
chain: MKKLFVLCVCFLCSITAAGAALPDLKIEKLEEGVYVHTSFEEVNGWGVVSKHGLVVLVNTDAYLIDTPFTATDTEKLVNWFVERGYKIKGTISSHFHSDSTGGIEWLNSQSIPTYASELTNELLKKDGKVQAKNSFSGVSYWLVKNKIEVFYPGPGHTQDNVVVWLPEKKILFGGCFVKPDGLGNLGDANLEAWPKSAKILMSKYVKAKLVVSSHSEIGDASLLKRTWEQAVKGLNESKKPSQPSN
For B1, the Km [1] was 95 µM, the kcat [1] was 16.4 s⁻¹ and the Km [2] was 207 µM. It also gave a kcat [2] of 456 s⁻¹, a Km [3] of 33 µM and a kcat [3] of 9.7 s⁻¹. It also gave a Km [4] of 20 µM, a kcat [4] of 6.4 s⁻¹ and a Km [5] of 7 µM. For the same protein, the kcat [5] was 1 s⁻¹, the Km [6] was 76 µM and the kcat [6] was 11 s⁻¹. For the same protein, the kcat [7] was under 0.1 s⁻¹, the Km [8] was 206 µM and the kcat [8] was 1010 s⁻¹. For the same protein, the Km [9] was 48 µM, the kcat [9] was 14.3 s⁻¹ and the Km [10] was 61 µM. The kcat [10] was 20.1 s⁻¹, the Km [11] was 100 µM and the kcat [11] was 26.5 s⁻¹. The Km [12] was 148 µM, the kcat [12] was 41.2 s⁻¹ and the Km [13] was 140 µM. The kcat [13] was 683 s⁻¹, the kcat/Km [14] was 0.17 and the kcat/Km [15] was 2.2. It also gave a kcat/Km [16] of 0.29, a kcat/Km [17] of 0.32 and a kcat/Km [18] of 0.14. For the same protein, the kcat/Km [19] was 0.14, the kcat/Km [20] was 4.91 and the kcat/Km [21] was 0.3. The kcat/Km [22] was 0.33, the kcat/Km [23] was 0.26 and the kcat/Km [24] was 0.28. For the same protein, the kcat/Km [25] was 4.88.
